The source made the active and inactive calls. The calls are words filed in the database; no cut-off is given here.
How the values were obtained:
[1] = test system: Cardiac muscle cell; assay: Cytoprotective activity against serum deprivation-induced neonatal Wistar rat cardiomyocyte death assessed as increase in cell viability measured after 4 days by WST-8 assay; type: functional
How it was run: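 Primary neonatal rat cardiomyocytes were isolated by proteinase digestion, with preplating to remove adherent non-myocytes. Death was induced by serum deprivation at low density (3×10^5 cells/ml) for 4 days with compound present. Viability was read by WST-8. MEC1.5 is the concentration giving a 50% rise in viability. n = 3.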

[2] = test system: Cardiac muscle cell; assay: Cytoprotective activity against serum deprivation-induced neonatal Wistar rat cardiomyocyte death assessed as suppression of internucleosomal cleavage of genomic DNA at 0.37 uM measured after 3 days by agarose gel electrophoresis; type: functional, cell-based; conditions: time 3.0 day
How it was run: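 Neonatal rat cardiomyocytes held with or without 0.37 μM compound in serum-free medium for 3 days. Genomic DNA then isolated and internucleosomal laddering examined by agarose gel electrophoresis.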

[3] = test system: Cardiac muscle cell; assay: Cytoprotective activity against DOX-induced neonatal Wistar rat cardiomyocyte death assessed as increase in cell viability at 4.6 to 370 nM preincubated for 3 hrs followed by DOX addition and measured after 18 hrs by WST-8 assay; type: functional, cell-based; conditions: dose 4.6-370 nM, time 21.0 hrs
How it was run: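 Neonatal rat cardiomyocytes, isolated by proteinase digestion and preplating, pretreated with samples for 3 hr in serum-free medium, then exposed to 200 nM doxorubicin for 18 hr. Viability by WST-8. Mean ± SD, n = 6.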

[4] = Upregulation of heme oxygenase-1 gene expression in serum-deprived neonatal Wistar rat cardiomyocyte at 0.37 uM incubated for 21 hrs by microarray analysis relative to control; type: functional, Cardiac muscle cell
How it was run: (§1)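 Primary neonatal rat cardiomyocytes, isolated by proteinase digestion with preplating to deplete nonmyocytes, cultured in serum-free medium with or without 0.37 μM compound for 21 hr. Total RNA was recovered and global expression profiled on an Affymetrix GeneChip rat genome U34A array (about 7000 known genes). Change is relative to untreated cells.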

[5] = Upregulation of NAD(P)H: quinone reductase gene expression in serum-deprived neonatal Wistar rat cardiomyocyte at 0.37 uM incubated for 21 hrs by microarray analysis relative to control; type: functional, Cardiac muscle cell
How it was run: (§2)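 Primary neonatal rat cardiomyocytes cultured with or without 0.37 μM compound in serum-free medium for 21 hr. Total RNA profiled on the rat genome U34A GeneChip array (about 7000 known genes).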

[6] = Upregulation of multidrug resistance protein gene expression in serum-deprived neonatal Wistar rat cardiomyocyte at 0.37 uM incubated for 21 hrs by microarray analysis relative to control; type: functional, Cardiac muscle cell; how it was run: as §1
[7] = Upregulation of catalase gene expression in serum-deprived neonatal Wistar rat cardiomyocyte at 0.37 uM incubated for 21 hrs by microarray analysis relative to control; type: functional, Cardiac muscle cell; how it was run: as §1
[8] = Upregulation of gamma-glutamylcysteine synthetase gene expression in serum-deprived neonatal Wistar rat cardiomyocyte at 0.37 uM incubated for 21 hrs by microarray analysis relative to control; type: functional, Cardiac muscle cell; how it was run: as §1
[9] = Upregulation of glutathione reductase gene expression in serum-deprived neonatal Wistar rat cardiomyocyte at 0.37 uM incubated for 21 hrs by microarray analysis relative to control; type: functional, Cardiac muscle cell; how it was run: as §1
[10] = Upregulation of bilirubin-specific UDP glucuronosyltransferase gene expression in serum-deprived neonatal Wistar rat cardiomyocyte at 0.37 uM incubated for 21 hrs by microarray analysis relative to control; type: functional, Cardiac muscle cell; how it was run: as §2
[11] = target: Macrophage migration inhibitory factor (Rattus norvegicus) (UniProt P30904); assay: Binding affinity to BTZO-12 sensor chip immobilized recombinant rat MIF expressed in Escherichia coli BL21 (DE3) at pH 6 by SPR analysis
How it was run: (§3)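 SPR on a BTZO-12-type sensor chip with purified recombinant rat MIF, binding compared at pH 6.0 and pH 7.3.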
Target sequence in this assay (P30904 2-115 limits assumed): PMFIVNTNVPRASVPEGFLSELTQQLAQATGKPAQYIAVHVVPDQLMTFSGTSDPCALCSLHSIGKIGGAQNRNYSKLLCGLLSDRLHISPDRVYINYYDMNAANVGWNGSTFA

[12] = target: Macrophage migration inhibitory factor (Rattus norvegicus) (UniProt P30904); assay: Binding affinity to BTZO-12 sensor chip immobilized recombinant rat MIF expressed in Escherichia coli BL21 (DE3) at pH 7.3 by SPR analysis; how it was run: as §3
Target sequence in this assay (P30904 2-115 limits assumed): as above

[13] = target: T1, Macrophage migration inhibitory factor (Homo sapiens, UniProt P14174); assay: Binding affinity to recombinant human C-terminal His-tagged MIF expressed in Escherichia coli BL21 (DE3) at 400 nM incubated for 6 hrs using labelled compound by scintillation proximity assay
T1 sequence (P14174 whole entry): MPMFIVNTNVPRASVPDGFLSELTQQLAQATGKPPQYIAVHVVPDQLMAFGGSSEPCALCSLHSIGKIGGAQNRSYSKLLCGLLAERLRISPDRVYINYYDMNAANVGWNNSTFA
How it was run: (§4)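 Scintillation proximity assay: 6His-tagged protein (hMIF, rat GST Ya or rat VILIP3) captured on copper His-tag SPA beads with [3H]-BTZO-1; emitted light counted on a microplate scintillation counter. Mean of n = 2.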

[14] = species on record: Rattus norvegicus; assay: Binding affinity to rat 6His-tagged VILIP3 expressed in Escherichia coli BL21 (DE3) at 400 nM incubated for 6 hrs using labelled compound by scintillation proximity assay; how it was run: as §4
[15] = target: T1, Macrophage migration inhibitory factor; assay: Binding affinity to BTZO-12 sensor chip immobilized human MIF expressed in Escherichia coli BL21 (DE3) by SPR analysis
How it was run: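 Sensor chip carrying immobilized BTZO-12; MIF (wild type or point mutants) passed over it and specific binding monitored by surface plasmon resonance.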

[16] = target: Macrophage migration inhibitory factor (Rattus norvegicus) (UniProt P30904); assay: Inhibition of MIF tautomerase activity in rat H9c2 cells at 30 uM using L-dopachrome carboxy-methyl ester as substrate incubated for 6 hrs under serum-free medium by spectrophotometry relative to control; type: cell-based
How it was run: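 H9c2 cells exposed to 30 μM compound for 6 hr; MIF tautomerase activity then measured in cell lysate.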
Target sequence in this assay (P30904 2-115 limits assumed): as the sequence (P30904 2-115 limits assumed) above

[17] = Reduction in MIF mRNA expression in rat H9c2 cells transfected with MIF siRNA at 3 uM measured after 24 hrs RT-qPCR analysis relative to control; type: functional; design: scale not given: the % may be the effect or the level left
How it was run: (§5)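 H9c2 cells transfected with 100 nM rat MIF siRNA or negative-control siRNA using Oligofectamine in Opti-MEM, then treated with 3 μM compound for 24 hr. MIF mRNA by real-time qPCR; MIF protein in cell lysate and medium by ELISA. Mean ± SD, n = 3.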

[18] = Reduction in MIF expression in MIF siRNA transfected rat H9c2 cell lysates at 3 uM measured after 24 hrs ELISA relative to control; type: functional; design: scale not given: the % may be the effect or the level left; how it was run: as §5
[19] = Reduction in MIF expression in MIF siRNA transfected rat H9c2 cell culture medium at 3 uM measured after 24 hrs ELISA relative to control; type: functional; design: scale not given: the % may be the effect or the level left; how it was run: as §5
[20] = test system: Antioxidant response element; assay: Induction of ARE-mediated GST Ya mRNA expression in MIF siRNA transfected rat H9c2 cells at 3 uM measured after 24 hrs by RT-qPCR analysis; type: cell-based
How it was run: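 H9c2 cells transfected with MIF siRNA or control siRNA (100 nM, Oligofectamine), then treated with 3 μM compound with or without 0.8 μM rMIF for 24 hr. GST Ya and HO-1 mRNA by real-time qPCR; mean ± SD, n = 3. MIF effect on drug efficacy tested by Aspin-Welch test.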

[21] = target: Macrophage migration inhibitory factor (Rattus norvegicus) (UniProt P30904); assay: Inhibition of [3H]-BTZO-1 binding to recombinant rat C-terminal His-tagged MIF expressed in Escherichia coli BL21 (DE3) measured after 3 hrs by SPA
Target sequence in this assay (P30904 whole entry, looked up): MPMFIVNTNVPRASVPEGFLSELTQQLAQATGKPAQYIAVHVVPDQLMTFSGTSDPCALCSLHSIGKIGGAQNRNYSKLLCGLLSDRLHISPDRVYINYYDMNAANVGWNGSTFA

O=c1nc(-c2ccccn2)sc2ccccc12 [BTZO-1]
MEC1.5 ([1]; time 4 day): 16 nM
Activity ([1]; time 4.0 day): Dose-Dependent Effect
Activity [2]: Active
Activity [3]: Active
fold change (FC) [4]: 2
fold change (FC) [5]: 9.4
fold change (FC) [6]: 2.7
fold change (FC) [7]: 2.3
fold change (FC) [8]: 2.4
fold change (FC) [9]: 4.4
fold change (FC) [10]: 5.2
Activity [11]: Active
Activity [12]: Active
Kd [13]: 68.6 nM
Activity [14]: inactive
Kd [15]: 88 nM
inhibition [16]: 20%
Activity [17]: ~80%
Activity [18]: ~50%
Activity [19]: ~75%
Activity [20]: inactive
IC50 [21]: 71 nM

From ChEMBL document CHEMBL5715946 (Chem Biol, 2010)
